Test results from ChEMBL document CHEMBL2016465, “Host-directed Inhibitors of Myxoviruses: Synthesis and in vitro Biochemical Evaluation” (ACS Med Chem Lett, 2011).
pEC50: −log10 of the molar value.

Tests used:
Measles morbillivirus [1] = assay: Antiviral activity against Measles virus MVi/Alaska USA/16.00 genotype H2 infected in african green monkey Vero cells assessed as reduction in viral-induced cytopathogenicity; type: functional, organism-based; conditions: MVi/Alaska USA/16.00 genotype H2, Vero
How it was run: (§1)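 Run on actively dividing cells. EC50 from four-parameter variable-slope nonlinear regression, reported as the average of four experiments ± SEM. Highest concentration tested was 75 μM.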

Vero = assay: (§2) Cytotoxicity against african green monkey Vero cells after 24 hrs by MTT assay; type: cell-based; conditions: chlorocebus sabaeus, vero, 24 h
How it was run: (§3)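 Run on confluent cell monolayers to reflect acute toxicity. CC50 is given as the range of two experiments. Highest concentration tested was 75 μM.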

Measles morbillivirus [2] = assay: Antiviral activity against Measles virus; type: functional, organism-based; how it was run: as §1
[3] = as §2; type: cell-based; conditions: chlorocebus sabaeus, Vero cells; how it was run: as §3
Paramyxoviridae = assay: Antiviral activity against Paramyxovirus measured 28 to 36 hrs post infection by cell based virus yield reduction assay; type: functional
[4] = system: unidentified influenza virus; assay: Antiviral activity against Influenza virus; type: functional, organism-based
Measles morbillivirus [5] = assay: Antiviral activity against Measles virus MVi/Alaska USA/16.00 genotype H2 infected in african green monkey Vero cells measured 28 to 36 hrs post infection by cell based virus yield reduction assay; type: functional, organism-based; conditions: MVi/Alaska USA/16.00 genotype H2, Vero; how it was run: as §1
[6] = system: Respiratory syncytial virus; assay: Antiviral activity against Respiratory syncytial virus; type: functional, organism-based; conditions: human respiratory syncytial virus
Human respirovirus 3 = assay: Antiviral activity against Human parainfluenza virus 3; type: functional, organism-based
Mumps virus = assay: Antiviral activity against Mumps virus; type: functional, organism-based; conditions: Mumps orthorubulavirus

SMILES	pEC50 (Measles morbillivirus [1])	also measured
COc1ccc(-n2c(CCC(=O)Nc3ccc(C)cc3Cl)nc3ccccc32)cc1	< 3.82	–
COc1ccc(-n2c([S+]([O-])C(C)C(=O)Nc3ccc(C)cc3Cl)nc3ccccc32)cc1 (stereo not drawn)	5.89	CC50 (Vero): > 75000 nM
CCOc1ccc(-n2c(SC(C)C(=O)Nc3cc(C)cc(C)n3)nc3ccccc32)cc1 (racemic)	5.92	–
COc1ccc(-n2c(SC(C)C(=O)Nc3cc(C)nn3C)nc3ccccc32)cc1 (racemic)	6.30	CC50 (Vero): 75000 nM
COc1ccc(-n2c(S[C@H](C)C(=O)Nc3ccc(C)cc3Cl)nc3ccccc32)cc1	6.70	–
O=C(CSc1nc2ccccc2n1-c1ccccc1)Nc1ncc(Cl)cc1Cl	–	pEC50 (Measles morbillivirus [2]): 6.15
COc1ccc(-n2c(S(=O)(=O)C(C)C(=O)Nc3ccc(C)cc3Cl)nc3ccccc32)cc1 (stereo not drawn)	< 3.82	–
COc1ccc(-n2c(SC(C)C(=O)Nc3ncc(C)cc3Cl)nc3ccccc32)cc1 (racemic)	7.30	CC50 at 24 h [3]: 880 nM
COc1ccc(-n2c(SC(C)C(=O)Nc3ccc(C)cc3Cl)nc3ccccc32)cc1 (racemic)	6.70	pEC50 (Paramyxoviridae): 8.00; pEC50 [4]: 8.00; CC50 (Vero): > 75000 nM; pEC50 (Measles morbillivirus [5]): 7.52; pEC50 [6]: 8.00; pEC50 (Human respirovirus 3): 8.00; pEC50 (Mumps virus): 8.00
COc1ccc(-n2c(SC(C)C(=O)Nc3cc(C)no3)nc3ccccc32)cc1 (racemic)	6.40	CC50 (Vero): > 75000 nM
COc1ccc(-n2c(SC(C)C(=O)Nc3nnc(C)c(C)n3)nc3ccccc32)cc1 (racemic)	5.03	–
COc1ccc(Cn2c(NC(C)C(=O)Nc3ccc(C)cc3Cl)nc3ccccc32)cc1 (stereo not drawn)	< 3.82	–
Cc1cccc(-n2c(SCC(=O)Nc3ncc(Cl)cc3Cl)nc3ccccc32)c1	–	pEC50 (Measles morbillivirus [2]): 5.68
COc1ccc(-n2c(S[C@@H](C)C(=O)Nc3ccc(C)cc3Cl)nc3ccccc32)cc1	6.52	–
COc1ccc(-n2c(SC(C)C(=O)Nc3nc(C)cs3)nc3ccccc32)cc1 (racemic)	5.55	–
COc1ccc(-n2c(SC(C)C(=O)Nc3cc(Br)ccc3Br)nc3ccccc32)cc1 (racemic)	5.85	–
Cc1ccc(NC(=O)C(C)Sc2nc3ccccc3n2Cc2ccccc2)c(Cl)c1 (stereo not drawn)	6.40	CC50 (Vero): > 75000 nM
COc1ccc(-n2c(SC(C)C(=O)Nc3nc(C)cc(Cl)n3)nc3ccccc32)cc1 (racemic)	< 4.12	–
Cc1nnc(NC(=O)C(C)Sc2nc3ccccc3n2-c2ccc(F)cc2)nc1C (racemic)	4.76	–
COc1ccc(Cn2c(SC(C)C(=O)Nc3ccc(C)cc3Cl)nc3ccccc32)cc1 (stereo not drawn)	6.15	CC50 (Vero): > 75000 nM
COc1ccc(-n2c(SC(C)C(=O)Nc3nc(C)c(Br)cc3Br)nc3ccccc32)cc1 (racemic)	6.30	CC50 at 24 h [3]: 9700 nM
COc1ccc(-n2c(SC(C)C(=O)Nc3ncc(Cl)cc3Cl)nc3ccccc32)cc1 (stereo not drawn)	6.46	CC50 (Vero): > 75000 nM; pEC50 (Measles morbillivirus [2]): 6.70
COc1ccc(-n2c(SC(C)C(=O)Nc3nc(C)c(Cl)cc3Cl)nc3ccccc32)cc1 (racemic)	6.70	CC50 at 24 h [3]: 7250 nM
Cc1ccc(NC(=O)[C@H](C)Oc2nc3ccccc3n2Cc2ccccc2)c(Cl)c1	< 3.82	–
COc1ccc(-n2c(SC(C)C(=O)Nc3ncc(C(F)(F)F)cc3Cl)nc3ccccc32)cc1 (racemic)	6.40	CC50 at 24 h [3]: 9200 nM
CC(Sc1nc2ccccc2n1-c1ccc(F)cc1)C(=O)Nc1ncc(Cl)cc1Cl (racemic)	7.00	CC50 at 24 h [3]: 5900 nM
COc1ccc(-n2c(SC(C)C(=O)Nc3ccc(Cl)cn3)nc3ccccc32)cc1 (racemic)	< 4.12	–
CCOc1ccc(-n2c(SC(C)C(=O)Nc3ncc(Cl)cc3Cl)nc3ccccc32)cc1 (racemic)	7.00	CC50 at 24 h [3]: 18500 nM
